High-throughput results as filed in PubChem BioAssay.
HSF1 inh: HSF1 inhibition. NIH3T3-HGL HSE-luciferase, MG132-induced, luminescence 8 h; active compounds read low. activity change, negative = inhibition, % at 7.5 µM (by protocol). actives 0.77% (n = 300,000). AID 2098;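 active means more than half of replicate wells show activity change below -50%, luminescence cut by over half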;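 further: luciferase reports HSF-1 transcriptional activity via heat shock element; 0% = median of DMSO wells and -100% = zero luminescence signal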
NS3 helicase inh: blocks Hepatitis C virus NS3 helicase unwinding; actives 0.56% (n = 290,000); NS3 helicase DNA unwinding, Cy5 molecular beacon fluorescence; AID 1800; inhibition, % at 10.9 µM;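 active means inhibition above the mean of all tested compounds plus 3 SD, set per campaign, cut at about 35% in these data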;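 further: 0% = DMSO wells and 100% = thioflavine S control wells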
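System: Hepatitis C virus NS3 helicase domain fragment enzyme | Reagent: Annealed dual-labelled DNA beacon duplex, ATP-started | Compound dosing: 10.9 µM single point, 0.8% DMSO | Incubation: 1 h reaction at 25 °C, ATP-initiated | Technique: Cy5 fluorescence | Evaluation: Percent inhibition from t60/t0 fluorescence ratio | Benchmarks: Low DMSO, high thioflavine S at 110 µM | Replication: Singlicate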
HSF-1 act: increases HSF-1 driven luciferase reporter signal | activation, % at 9 µM | AID 504408 | NIH3T3-HGL HSF-1 luciferase reporter, MG132, 8 h; 100% = twice DMSO control signal | actives 1.7% (n = 300,000);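 active means mean replicate activation of at least 50% with a set share of replicates each reaching 50%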;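 further: 0% = median of the neutral control wells and 100% = twice that signal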
FID counter: counter-screen for HCV NS3 helicase inhibitors: DNA intercalator displacement. DNA fluorescent intercalator displacement, fluorescence. inhibition, % at 7.9 µM. actives 0.17% (n = 290,000); in the data active means inhibition above about 37%;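 further: 0% = vehicle and 100% = reference compound; higher means more ethidium bromide displaced from hairpin DNA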
HCV core dimer: blocks dimerization of HCV core protein. TR-FRET GST/Flag-core106 dimerization, 1536-well. inhibition, % at 5 µM. actives 0.33% (n = 300,000). AID 1899;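 active means inhibition above the mean of all tested compounds plus 3 SD, set per screening campaign, cut at about 45% in these data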
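System: GST-tagged and Flag-tagged HCV core protein residues 1-106 / Input: core106 proteins, GST 13.5 nM and Flag 17 nM / Buffer or medium: KF-containing HEPES buffer, pH 7.45, DTT, CHAPS, BSA / Probe or stimulus: Eu-anti-GST and XL665-anti-Flag labelled anti-tag antibodies / Schedule: 4 h, 22.5 °C incubation / Technique: TR-FRET 671 and 617 nm emission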
HSP90 inh: blocks HSP90-mediated luciferase refolding in reticulocyte lysate. actives 0.91% (n = 290,000). Rabbit reticulocyte lysate, luciferase refolding luminescence, 3 h. inhibition, % at 5.6 µM;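 active means inhibition above the screen-wide mean plus 3 SD, computed separately per campaign, cut at about 16% in these data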;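 further: 0% = DMSO wells and 100% = 60 µM geldanamycin wells; inhibitors lower the luminescence because luciferase stays unfolded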
Starred values were filed as active, the others as inactive; / = not tested or not shown. A selection: hits, their analogues and other compounds. The true share with any hit is near 3.9%.

SMILES	HSF1 inh	NS3 helicase inh	HSF-1 act	FID counter	HCV core dimer	HSP90 inh
COc1ccc(CCNC(=O)c2cccc([N+](=O)[O-])c2)cc1OC	-87*	/	-88	/	-1	/
COCCCNC(=O)CCc1nnc2ccc(N3CCC(C)CC3)nn12	-2	9	-1	-25	-3	0
COc1cccc(CNC(=O)CN2C(=O)c3ccccc3S2(=O)=O)c1	-6	/	1	/	-8	/
CN(C)CCNc1c2c(nc3ccccc13)CCC2	-4	2	6	45*	-3	1
O=C(Cn1cc(C(=O)c2ccco2)c2ccccc21)NC1CCCC1	12	0	3	-3	6	-2
Oc1ccccc1-c1csc(-c2ccccc2)n1	56	-4	79*	3	4	-5
CCCCN(CC)CCCNC(=O)c1cn(CC)c2ccc(S(=O)(=O)N3CCc4ccccc4C3)cc2c1=O	-10	-65	-6	41*	5	-3
Cc1ccc(-c2nnc(SCc3ccccc3F)o2)cc1	26	-10	58*	-13	0	2
NS(=O)(=O)c1ccc(NC(=O)C(=O)NCCC(=O)O)cc1	-7	-13	5	2	0	0
COc1ccc(C(=O)CSc2nc(C)cc(=O)[nH]2)cc1C	-76*	-3	-81	-11	15	2
C#CCOCCOCCOCCNc1nc(N2CCN(C(=O)[C@H](CCCCN)n3cc([C@@H](N)CO)nn3)CC2)nc(N2CCN(C(=O)[C@H](Cc3cc4ccccc4[nH]3)n3cc([C@@H](N)Cc4ccc(O)cc4)nn3)CC2)n1	10	-60	16	55*	-24	5
Cc1ccccc1C(=O)NC(=S)Nc1ccccc1[N+](=O)[O-]	10	-3	58*	1	2	-4
CCC1CCCCN1C(=O)COc1ccc(N(C)S(=O)(=O)c2ccc(C)cc2)cc1 (centres undefined)	11	4	14	-48	9	0
CCOc1ccc(N2CC(C(=O)NCCc3c[nH]c4ccc(C)cc34)CC2=O)cc1 (centres undefined)	-58*	4	-64	-35	28	1
CC1CN(Cc2nc3ccccc3c(=O)[nH]2)CC(C)O1 (centres undefined)	-1	5	-1	-4	0	-2
O=C(CCCN1C(=O)c2ccccc2C1=O)Nc1sc2c(c1C(=O)NCc1ccco1)CCC2	1	9	2	-22	18	0
NNC(=O)c1cn2ccccc2n1	1	5	13	-4	-8	-2
N/C(=N\OC(=O)c1ccoc1)c1ccc(Br)cc1	30	-6	69*	-5	3	5
CCCCn1c(=N)n(CC(O)COc2ccccc2)c2ccccc21 (centres undefined)	-10	-17	1	13	-4	1
CCC(=O)Nc1cccc(C(=O)/C=C/c2ccc(F)cc2)c1	61	-6	75*	-9	1	4
Cc1nn(C)c(C)c1CS(=O)(=O)c1ccccc1	4	6	10	4	-2	2
CCCCN(CC)C(=S)Nc1ccc2nc(N3CCN(C)CC3)cc(C)c2c1	-56*	-31	-55	31	2	28*
COc1cccc(C(=O)CC(=O)C(=O)Nc2cc(OC)c(OC)c(OC)c2)c1	-58*	5	-62	-20	-6	3
Cc1ccc(NC(=O)N2CCC(c3ccccc3)C2)cc1C (centres undefined)	38	7	62*	-22	2	4
CCCCCn1c(NC(=O)c2ccco2)c(S(=O)(=O)c2ccc(C)cc2)c2nc3ccccc3nc21	30	26	42	-4	23	16*
SMILES	HSF1 inh	NS3 helicase inh	HSF-1 act	FID counter	HCV core dimer	HSP90 inh
C=C(C(=O)Nc1ccccc1)c1ccc(C)cc1	16	/	29	/	-21	/
Cc1ccc(/C=N/NC(=O)c2nnn(-c3nonc3N)c2CN(C)C2CCCCC2)cc1	-92*	2	-94	-21	-8	0
CC(C)(C)C(=O)NCC12C=CC(O1)C1C(=O)N(c3ccccc3)C(=O)C12 (centres undefined)	184	13	203*	-1	-5	2
Cc1cc(N2CCCC2)nc2ccc(NC(=S)NCCCN3CCC(C)CC3)cc12	14	10	54*	47*	-6	-2
CC(C)CNC(=O)C1CCN(Cc2ccc(OCc3ccccc3)cc2)CC1	-61*	-25	-71	27	2	10
Cc1cccc(N2CCN(C(=S)Nc3ccc4nc(N5CCN(C)CC5)cc(C)c4c3)CC2C)c1 (centres undefined)	3	-55	11	47*	5	2
